Data taken from ChEMBL document CHEMBL1250467, “Design, synthesis, and anticonvulsant activity of new N-Mannich bases derived from spirosuccinimides and spirohydantoins” (Bioorg Med Chem, 2010).
Activity calls are given as the source filed them. The calls are words filed in the database; no cut-off is given here.

What was measured:
[1] = test system: Rattus norvegicus; assay: Anticonvulsant activity in Sprague-Dawley rat assessed as protection against maximal electroshock-induced seizures at 30 mg/kg po after 2 hrs; assay type: functional
Procedure, shortened: (§1)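 Male Sprague–Dawley rats, four per group, given 30 mg/kg orally as a 0.5% methylcellulose/water suspension. MES protection scored at 0.25, 0.5, 1, 2 and 4 h after dosing, motor impairment checked in parallel; data are the number of the four rats protected.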

[2] = species: Rattus norvegicus; assay: Protection index, ratio of TD50 for Sprague-Dawley rat by rotarod test to ED50 for Sprague-Dawley rat by maximal electroshock test; assay type: functional
Procedure, shortened: (§2)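 Male Sprague–Dawley rats dosed orally (0.5% methylcellulose/water suspension), groups of eight, tested at the previously estimated time of peak effect. Doses varied until at least three points lay in the 10–90% range of protection (MES, scPTZ) or minimal rotarod neurotoxicity. ED50/TD50 with 95% confidence intervals came from regression; PI = TD50/ED50.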

[3] = test system: Rattus norvegicus; assay: Anticonvulsant activity in Sprague-Dawley rat assessed as protection against maximal electroshock-induced seizures at 30 mg/kg po after 0.5 hrs; assay type: functional; procedure, shortened: as §1
[4] = test system: Mus musculus; assay: Anticonvulsant activity in ip dosed CF1 albino mouse assessed as dose required to protect against subcutaneous pentylenetetrazole-induced seizures after 0.5 hrs; assay type: functional
Procedure, shortened: (§3)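 Male CF-1 mice; compounds suspended in 0.5% methylcellulose/water and injected ip at 30, 100 and 300 mg/kg. MES, scPTZ (pentylenetetrazole 85 mg/kg sc at the test time) and rotarod neurotoxicity were scored at 0.5 and 4 h. Value is the lowest dose active or toxic in half or more of the animals; signs such as ataxia or tremor were recorded.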

[5] = test system: Mus musculus; assay: Neurotoxicity in CF1 albino mouse assessed as unable to grasp rotarod at 100 mg/kg, ip after 4 hrs by rotarod test; assay type: toxicity, organism-based; parameters: dose 100 mg/kg, route intraperitoneal; conditions: in vivo; procedure, shortened: as §3
[6] = test system: Mus musculus; assay: Anticonvulsant activity in ip dosed CF1 albino mouse assessed as dose required to protect against subcutaneous pentylenetetrazole-induced seizures after 4 hrs; assay type: functional; procedure, shortened: as §3
[7] = test system: Rattus norvegicus; assay: Anticonvulsant activity in Sprague-Dawley rat assessed as protection against maximal electroshock-induced seizures at 30 mg/kg po after 1 hr; assay type: functional; procedure, shortened: as §1
[8] = Neurotoxicity in po dosed Sprague-Dawley rat by rotarod test; assay type: toxicity, organism-based; conditions: in vivo; procedure, shortened: as §2
[9] = test system: Rattus norvegicus; assay: Anticonvulsant activity in Sprague-Dawley rat assessed as protection against maximal electroshock-induced seizures at 30 mg/kg po after 0.25 hrs; assay type: functional; procedure, shortened: as §1
[10] = test system: Mus musculus; assay: Anticonvulsant activity in ip dosed CF1 albino mouse assessed as dose required to protect against maximal electroshock-induced seizures after 0.5 hrs; assay type: functional; procedure, shortened: as §3
[11] = test system: Mus musculus; assay: Neurotoxicity in CF1 albino mouse at 300 mg/kg, ip after 4 hrs by rotarod test; assay type: toxicity, organism-based; parameters: dose 300 mg/kg, route intraperitoneal; conditions: in vivo; procedure, shortened: as §3
[12] = test system: Rattus norvegicus; assay: Anticonvulsant activity in Sprague-Dawley rat assessed as protection against maximal electroshock-induced seizures at 30 mg/kg po after 4 hrs; assay type: functional; procedure, shortened: as §1
[13] = test system: Rattus norvegicus; assay: Anticonvulsant activity in po dosed Sprague-Dawley rat assessed as protection against maximal electroshock-induced seizures; assay type: functional; procedure, shortened: as §2
[14] = test system: Rattus norvegicus; assay: Anticonvulsant activity in po dosed Sprague-Dawley rat assessed as protection against subcutaneous pentylenetetrazole-induced seizures; assay type: functional; procedure, shortened: as §2
[15] = test system: Mus musculus; assay: Anticonvulsant activity in ip dosed CF1 albino mouse assessed as dose required to protect against maximal electroshock-induced seizures after 4 hrs; assay type: functional; procedure, shortened: as §3
[16] = test system: Rattus norvegicus; assay: Anticonvulsant activity in po dosed Sprague-Dawley rat assessed as time required to peak protection against seizures; assay type: functional
[17] = test system: Mus musculus; assay: Anticonvulsant activity in CF1 albino mouse assessed as protection against maximal electroshock-induced seizures at 300 mg/kg, ip after 0.5 hrs; assay type: functional, organism-based; parameters: dose 300 mg/kg; procedure, shortened: as §3
[18] = test system: Mus musculus; assay: Anticonvulsant activity in CF1 albino mouse assessed as protection against subcutaneous pentylenetetrazole-induced seizures at 300 mg/kg, ip after 0.5 hrs; assay type: functional, organism-based; parameters: dose 300 mg/kg; procedure, shortened: as §3
[19] = test system: Mus musculus; assay: Anticonvulsant activity in CF1 albino mouse assessed as protection against subcutaneous pentylenetetrazole-induced seizures at 300 mg/kg, ip after 4 hrs; assay type: functional, organism-based; parameters: dose 300 mg/kg; procedure, shortened: as §3
[20] = test system: Mus musculus; assay: Neurotoxicity in CF1 albino mouse assessed as ataxia at 300 mg/kg, ip after 4 hrs by rotarod test; assay type: toxicity, organism-based; parameters: dose 300 mg/kg, route intraperitoneal; conditions: in vivo; procedure, shortened: as §3
[21] = test system: Mus musculus; assay: Neurotoxicity in CF1 albino mouse assessed as muscle spasms at 300 mg/kg, ip after 4 hrs by rotarod test; assay type: toxicity, organism-based, Muscle tissue; parameters: dose 300 mg/kg, route intraperitoneal; conditions: in vivo; procedure, shortened: as §3
[22] = test system: Mus musculus; assay: Neurotoxicity in CF1 albino mouse assessed as tremors at 300 mg/kg, ip after 4 hrs by rotarod test; assay type: toxicity, organism-based; parameters: dose 300 mg/kg, route intraperitoneal; conditions: in vivo; procedure, shortened: as §3
[23] = test system: Mus musculus; assay: Anticonvulsant activity in CF1 albino mouse assessed as protection against electrically-induced seizure at 100 mg/kg, ip after 4 hrs by 6Hz psychomotor seizure test; assay type: functional
Procedure, shortened: (§4)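 Male CF-1 mice, compound suspended in 0.5% methylcellulose/water, given ip at 100 mg/kg; four mice per time point (0.25, 0.5, 1, 2, 4 h). Corneal stimulation with 0.2 ms monopolar rectangular pulses at 6 Hz for 3 s from a constant-current device, mice manually restrained. A mouse counted as protected if normal exploratory behaviour resumed within 10 s; motor impairment was noted alongside.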

[24] = test system: Rattus norvegicus; assay: Toxicity in Sprague-Dawley rat assessed as change in body weight at 600 mg/kg, ip measured after 24 hrs of clonus of one of the fore limbs seizure stage in protected rat; assay type: organism-based; parameters: dose 600 mg/kg, route intraperitoneal; conditions: in vivo
Procedure, shortened: (§5)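 Male Sprague–Dawley rats (150–180 g) received compound ip at 600 mg/kg, then a challenge dose of pilocarpine. Seizure severity graded on the Racine scale; rats were scored as protected or not, and body weight change was taken 24 h after the first stage III seizure.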

[25] = test system: Rattus norvegicus; assay: Toxicity in Sprague-Dawley rat assessed as change in body weight at 600 mg/kg, ip measured after 24 hrs of clonus of one of the fore limbs seizure stage in non-protected rat; assay type: organism-based; parameters: dose 600 mg/kg, route intraperitoneal; conditions: in vivo; procedure, shortened: as §5
[26] = test system: Mus musculus; assay: Neurotoxicity in CF1 albino mouse at 300 mg/kg, ip after 0.5 hrs by rotarod test; assay type: toxicity, organism-based; parameters: dose 300 mg/kg, route intraperitoneal; conditions: in vivo; procedure, shortened: as §3
[27] = test system: Mus musculus; assay: Anticonvulsant activity in CF1 albino mouse assessed as protection against electrically-induced seizure at 100 mg/kg, ip after 0.25 hrs by 6Hz psychomotor seizure test; assay type: functional, organism-based; parameters: dose 100 mg/kg; procedure, shortened: as §4
[28] = test system: Mus musculus; assay: Toxicity in CF1 albino mouse assessed as minimal motor impairment at 100 mg/kg, ip after 2 hrs; assay type: organism-based; parameters: dose 100 mg/kg, route intraperitoneal; conditions: in vivo; procedure, shortened: as §4
[29] = test system: Rattus norvegicus; assay: Anticonvulsant activity in Sprague-Dawley rat assessed as protection against pilocarpine-induced status epilepticus at 600 mg/kg, ip measured after clonus of one of the fore limbs seizure stage; assay type: functional, organism-based; parameters: dose 600 mg/kg; procedure, shortened: as §5
[30] = Displacement of [3H]batrachotoxin from neurotoxin site 2 of voltage-gated sodium channel in rat forebrain tissue; conditions: read-out: IC50
[31] = test system: Mus musculus; assay: Neurotoxicity in ip dosed CF1 albino mouse assessed as dose required to cause toxicity after 4 hrs by rotarod test; assay type: organism-based; conditions: in vivo; procedure, shortened: as §3
[32] = test system: Mus musculus; assay: Anticonvulsant activity in CF1 albino mouse assessed as protection against electrically-induced seizure at 100 mg/kg, ip after 1 hr by 6Hz psychomotor seizure test; assay type: functional; conditions: route intraperitoneal; procedure, shortened: as §4
[33] = test system: Mus musculus; assay: Anticonvulsant activity in CF1 albino mouse assessed as protection against electrically-induced seizure at 100 mg/kg, ip after 0.5 hrs by 6Hz psychomotor seizure test; assay type: functional, organism-based; parameters: dose 100 mg/kg; procedure, shortened: as §4
[34] = test system: Rattus norvegicus; assay: Anticonvulsant activity in Sprague-Dawley rat assessed as protection against pilocarpine-induced status epilepticus at 600 mg/kg, ip; assay type: functional, organism-based; parameters: dose 600 mg/kg; procedure, shortened: as §5

Row | Compound | Activity [1] | PI [2] | Activity [3] | Activity [7] | TD50 [8] | Activity [9] | Activity [12] | ED50 [13] | Activity [15] | Time [16] | Activity [17] | Activity [18] | Activity [19] | further results
1 | O=C1NC2(CCc3ccccc3C2)C(=O)N1CN1CCN(CCO)CC1 (stereo not drawn) | 100% | >20.09 | 25% | 50% | > 300 mg/kg | inactive | 100% | 14.9 mg/kg | 300 mg/kg | 4 h | – | – | – | Activity [4]: 100 mg/kg; Activity [5]: Non-toxic; Activity [6]: 300 mg/kg; Activity [10]: 100 mg/kg; Activity [11]: Non-toxic; ED50 [14]: > 250 mg/kg
2 | O=C1NC2(CCc3ccccc3C2)C(=O)N1CN1CCN(c2ccccc2F)CC1 (stereo not drawn) | – | – | – | – | – | – | – | – | 100 mg/kg | – | inactive | inactive | inactive | Activity [20]: Non-toxic; Activity [21]: Non-toxic; Activity [22]: Non-toxic
3 | O=C1CC2(CCc3ccccc3C2)C(=O)N1CN1CCN(c2cccc(C(F)(F)F)c2)CC1 (stereo not drawn) | 75% | >27.78 | inactive | 75% | > 250 mg/kg | inactive | 100% | 9 mg/kg | 100 mg/kg | 2 h | inactive | inactive | inactive | Activity [23]: inactive; Activity [24]: Non-toxic; Activity [25]: 15 g; Activity [26]: Non-toxic; Activity [27]: inactive; Activity [28]: Toxic; Activity [29]: inactive; IC50 [30]: 9.28 µM; Activity [31]: 300 mg/kg; Activity [32]: 25%; Activity [33]: inactive; Activity [34]: inactive
